Measured values from ChEMBL document CHEMBL1127780, “Synthesis of a photoaffinity taxol analogue and its use in labeling tubulin” (J Med Chem, 1994).
Several values for one entry are separate records, joined by “and”; a condition that tells them apart may be missing. Equal entries are not always repeated.

Key:
[1] = target: Tubulin beta chain (Sus scrofa) (UniProt P02554); test: The photoincorporation of [3H]-AzB-taxol into beta-subunit of tubulin was evaluated at initial ratio of 1.0
Tubulin (Bos taurus) [2] = test: The photoincorporation of [3H]AzB-taxol into tubulin was evaluated by incubation in dark
[3] = The ratio of AzT-taxol/tubulin noncovalently bound after irradiation at initial ratio of 0.5; conditions: in the assay text read “before irradiation” for “after irradiation”
How it was run: (§1)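 Noncovalent binding without irradiation: 5 μM tubulin with varied [3H]AzB-taxol, 20 min at 37 °C. Centrifuged at 40000g; pellets washed with buffer, recentrifuged and dissolved in 0.1 M NaOH. Bound mol/mol from protein and radioactivity.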

[4] = The ratio of […]/tubulin noncovalently bound […] at initial ratio of 4.0
How it was run: as §1

Tubulin (Bos taurus) [5] = test: The photoincorporation of [3H]AzB-taxol into tubulin was evaluated from polymerized tubulin
Tubulin (Bos taurus) [6] = test: The incorporation of [3H]AzB-taxol into tubulin was evaluated after irradiation with 300 nM lamp
Tubulin (Bos taurus) [7] = test: The photoincorporation of [3H]AzB-taxol into tubulin was evaluated by preirradiation of the compound
Tubulin (Bos taurus) [8] = test: The photoincorporation of [3H]AzB-taxol into tubulin was evaluated from unpolymerized tubulin on ice
[9] = The ratio of AzT-taxol/tubulin noncovalently bound […] at initial ratio of 3.0
How it was run: as §1

[10] = The ratio of AzT-taxol/tubulin noncovalently bound […] at initial ratio of 2.0
How it was run: as §1

[11] = The ratio of AzT-taxol/tubulin covalently bound after irradiation at initial ratio of 0.5
How it was run: (§2)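 Tubulin (5 μM) with [3H]AzB-taxol at varied initial ratios, 20 min at 37 °C in Pipes/EGTA/MgSO4/DTT/GTP buffer pH 6.9, then irradiated 20 min at 300 nm. Centrifuged at 40000g, 10 min, 37 °C. Pellet washed repeatedly with 50% ethanol, dissolved in 0.1 M NaOH. Covalent mol/mol from radioactivity and protein.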

[12] = The ratio of AzT-taxol/tubulin covalently bound after irradiation at initial ratio of 4.0
How it was run: as §2

Tubulin (Bos taurus) [13] = test: The photoincorporation of [3H]AzB-taxol into tubulin was evaluated from tubulin in 8M urea
Tubulin (Bos taurus) [14] = test: The incorporation of [3H]AzB-taxol into tubulin was evaluated after irradiation with 254 nM lamp
[15] = system: Tubulin alpha chain (Bos taurus); test: The photoincorporation of [3H]AzB-taxol into alpha-subunit of tubulin was evaluated at initial ratio of 1.0
[16] = The ratio of AzT-taxol/tubulin covalently bound after irradiation at initial ratio of 2.0
How it was run: as §2

[17] = target: Tubulin beta chain (Sus scrofa) (UniProt P02554); test: The photoincorporation of [3H]AzB-taxol into beta-subunit of tubulin was evaluated at initial ratio of 0.5
[18] = The ratio of AzT-taxol/tubulin covalently bound after irradiation at initial ratio of 3.0
How it was run: as §2

[19] = target: Tubulin alpha chain (Sus scrofa) (UniProt P02550); test: The photoincorporation of [3H]AzB-taxol into alpha-subunit of tubulin was evaluated at initial ratio of 0.5
How it was run: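 Tubulin (5 μM) with [3H]AzB-taxol at the stated initial ratio, 20 min at 37 °C, then irradiated 20 min at 300 nm. Ethanol-washed precipitate run on SDS-PAGE (7.5% running gel, 3% stacking gel) and stained with Coomassie. α- and β-bands excised, dissolved in 30% H2O2 at 65 °C and counted; results are % of incorporation per subunit, n = 2–3 experiments.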

Tubulin (Bos taurus) [20] = test: The inhibition of photoincorporation of AzB-taxol into tubulin was evaluated in the presence of 7.5 uM of taxol; Complete inhibition
Tubulin (Bos taurus) [21] = test: The incorporation of [3H]AzB-taxol into tubulin was evaluated after irradiation with 350 nM lamp
[22] = The ratio of […]/tubulin noncovalently bound […] at initial ratio of 1.0
How it was run: as §1

[23] = The ratio of AzT-taxol/tubulin covalently bound after irradiation at initial ratio of 1.0
How it was run: as §2

Sequence of Tubulin beta chain (Sus scrofa) (P02554 whole entry, looked up): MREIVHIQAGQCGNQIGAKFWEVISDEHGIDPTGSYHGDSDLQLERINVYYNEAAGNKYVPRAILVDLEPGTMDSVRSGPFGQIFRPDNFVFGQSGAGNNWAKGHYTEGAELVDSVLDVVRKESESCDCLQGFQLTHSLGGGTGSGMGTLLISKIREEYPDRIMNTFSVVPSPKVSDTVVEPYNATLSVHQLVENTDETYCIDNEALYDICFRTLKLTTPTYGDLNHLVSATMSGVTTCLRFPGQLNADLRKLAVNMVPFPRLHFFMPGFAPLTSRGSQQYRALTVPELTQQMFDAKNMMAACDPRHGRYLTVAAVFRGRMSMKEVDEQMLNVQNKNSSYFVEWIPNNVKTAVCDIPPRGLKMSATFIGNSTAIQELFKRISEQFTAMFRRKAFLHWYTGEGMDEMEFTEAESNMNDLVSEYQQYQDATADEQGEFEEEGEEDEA
Sequence of Tubulin alpha chain (Sus scrofa) (P02550 whole entry, looked up): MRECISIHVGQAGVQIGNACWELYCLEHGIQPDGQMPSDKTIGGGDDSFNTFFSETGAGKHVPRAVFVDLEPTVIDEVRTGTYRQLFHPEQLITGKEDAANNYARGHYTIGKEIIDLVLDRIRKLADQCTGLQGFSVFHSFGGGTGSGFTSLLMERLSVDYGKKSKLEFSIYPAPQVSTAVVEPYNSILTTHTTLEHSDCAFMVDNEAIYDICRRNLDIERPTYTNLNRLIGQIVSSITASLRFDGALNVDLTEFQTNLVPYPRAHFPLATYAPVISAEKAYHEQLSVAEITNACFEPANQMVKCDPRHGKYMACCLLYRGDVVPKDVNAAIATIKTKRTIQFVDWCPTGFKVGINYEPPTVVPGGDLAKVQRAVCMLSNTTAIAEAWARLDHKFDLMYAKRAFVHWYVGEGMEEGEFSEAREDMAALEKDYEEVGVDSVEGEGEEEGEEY

Work on CC(=O)O[C@H]1C(=O)[C@@]2(C)C([C@H](OC(=O)c3ccccc3)[C@]3(O)C[C@H](OC(=O)[C@H](O)C(NC(=O)c4ccc(N=[N+]=[N-])cc4)c4ccccc4)C(C)=C1C3(C)C)[C@]1(OC(C)=O)CO[C@@H]1C[C@@H]2O (stereo partly drawn) yielded an Incorporated [1] of 86%, an Amount incorporated (M (M of tubulin)-1) (Tubulin (Bos taurus) [2]) of 0.008 and a Ratio [3] of 0.5. The Ratio [4] was 1.19, the Amount incorporated (M (M of tubulin)-1) (Tubulin (Bos taurus) [5]) was 0.15 and the Amount incorporated (M (M of tubulin)-1) (Tubulin (Bos taurus) [6]) was 0.12. The Amount incorporated (M (M of tubulin)-1) (Tubulin (Bos taurus) [7]) was 0.016, the Amount incorporated (M (M of tubulin)-1) (Tubulin (Bos taurus) [8]) was 0.03 and the Ratio [9] was 1.2. The Ratio [10] was 1.22, the Ratio [11] was 0.13 and the Ratio [12] was 0.24. It also gave an Amount incorporated (M (M of tubulin)-1) (Tubulin (Bos taurus) [13]) of 0.015, an Amount incorporated (M (M of tubulin)-1) (Tubulin (Bos taurus) [14]) of 0.13 and an Incorporated [15] of 14%. The Ratio [16] was 0.23, the Incorporated [17] was 80% and 81% and the Ratio [18] was 0.23. The Incorporated [19] was 20% and 19%, the Incorporated (Tubulin (Bos taurus) [20]) was “Complete inhibition” and the Amount incorporated (M (M of tubulin)-1) (Tubulin (Bos taurus) [21]) was 0.025. For the same molecule, the Ratio [22] was 0.85 and the Ratio [23] was 0.17.
